This is an account of results in paper PMC4607565 (Bioorganic & medicinal chemistry letters, 2015).

Substitutions are numbered along the chain they refer to. Entries after “also recorded” stand apart in the source; their conditions may differ. Like-named read-outs stand apart in the source and are kept apart here.

One assay has as its target T1, human TG2 (V224 variant) (Homo sapiens, UniProt P21980).
T1 sequence (P21980 1-687): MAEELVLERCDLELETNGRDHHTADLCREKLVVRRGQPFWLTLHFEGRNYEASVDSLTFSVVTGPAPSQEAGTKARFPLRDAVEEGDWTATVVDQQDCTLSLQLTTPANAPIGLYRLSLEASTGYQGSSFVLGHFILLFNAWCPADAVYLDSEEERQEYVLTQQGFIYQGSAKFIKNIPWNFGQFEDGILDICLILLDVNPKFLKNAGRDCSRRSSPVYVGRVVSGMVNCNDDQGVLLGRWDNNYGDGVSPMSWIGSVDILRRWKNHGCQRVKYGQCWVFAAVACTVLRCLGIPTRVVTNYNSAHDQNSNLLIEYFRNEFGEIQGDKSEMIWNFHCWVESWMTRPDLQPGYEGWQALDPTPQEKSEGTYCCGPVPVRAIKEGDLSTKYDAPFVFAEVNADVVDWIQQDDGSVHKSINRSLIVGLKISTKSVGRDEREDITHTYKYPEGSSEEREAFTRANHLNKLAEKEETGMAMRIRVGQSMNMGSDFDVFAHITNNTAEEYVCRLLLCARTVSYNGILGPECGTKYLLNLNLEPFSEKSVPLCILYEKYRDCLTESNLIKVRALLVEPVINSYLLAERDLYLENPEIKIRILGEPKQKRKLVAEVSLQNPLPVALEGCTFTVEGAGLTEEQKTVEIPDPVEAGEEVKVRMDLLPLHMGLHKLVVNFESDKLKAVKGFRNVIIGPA
In words: coupled GDH assay of TG2 deamidation of Cbz-Gln-Gly. It counts as biochemical. The conditions noted are these: for mode of inhibition / activation: V224 TG2.

For assay [1], the system named is extracellular TG2 in WI-38 fibroblasts. In words: 5-BP incorporation into extracellular matrix proteins of WI-38 fibroblasts. Format: cell-based. The gist of the method:
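WI-38 fibroblasts were grown to confluence, then pre-incubated with vehicle (1% DMSO) or test compound for 30 min. Cells were then given 200 μM 5-(biotinamido)pentylamine for 3 h, fixed and stained. Transamidation was scored as 5-BP incorporated into extracellular matrix proteins, imaged at 5 fields sampled across each well.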

The target in assay [2] is T2, TG2 (Homo sapiens, UniProt P21980).
T2 sequence (P21980 1-687): T1 sequence (P21980 1-687)
Description: microtiter plate transamidation assay. It counts as biochemical. The gist of the method:
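In a microtiter plate format, TG2 incorporated 5-BP into immobilized N,N-dimethylcasein. The incorporated biotin was quantified with streptavidin. Ca2+ was held at the sub-saturating level of 0.6 mM, and the test compound was assayed with or without the stable GTP analog GMP-PNP.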

The target of assay [3] is T2, TG2. Description: native PAGE analysis of open versus closed states.
For assay [4], the target named is T3, R580A mutant of human TG2 (Homo sapiens, UniProt P21980, R580A).
T3 sequence (P21980 1-687 R580A): T1 sequence (P21980 1-687) with R580A
Description: deamidation activity of R580A mutant. The conditions noted are these: [TG2] = 0.5 μM, [Ca2+] = 3 mM. It counts as biochemical. Summed up:
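Deamidation by wild-type and R580A TG2 was measured side by side with test compound and the GTP analog GMP-PNP, at 0.5 μM enzyme and 3 mM Ca2+.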

The target in assay [5] is T4, truncated form of human TG2 (1-466) (Homo sapiens, UniProt P21980).
T4 sequence (P21980 1-466): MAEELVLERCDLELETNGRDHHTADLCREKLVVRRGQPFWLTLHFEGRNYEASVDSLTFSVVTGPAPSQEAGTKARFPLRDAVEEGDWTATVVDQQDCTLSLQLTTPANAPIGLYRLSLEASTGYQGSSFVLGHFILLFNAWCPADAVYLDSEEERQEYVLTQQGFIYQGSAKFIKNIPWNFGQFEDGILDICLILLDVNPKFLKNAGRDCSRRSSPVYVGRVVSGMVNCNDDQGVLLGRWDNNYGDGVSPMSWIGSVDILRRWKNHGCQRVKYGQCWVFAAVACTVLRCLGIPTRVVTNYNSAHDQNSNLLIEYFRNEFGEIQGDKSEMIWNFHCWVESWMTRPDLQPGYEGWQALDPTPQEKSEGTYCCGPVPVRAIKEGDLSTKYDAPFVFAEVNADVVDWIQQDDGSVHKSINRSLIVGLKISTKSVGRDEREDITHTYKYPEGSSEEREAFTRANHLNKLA
Description: deamidation activity of truncated TG2. It counts as biochemical. The conditions noted are these: [TG2] = 0.5 μM; [Ca2+] = 5 mM. Summed up: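 The truncated TG2 (residues 1-466) lacks both C-terminal beta-barrel domains and was expressed and purified. It was tested against wild-type TG2 in the deamidation assay at 0.5 μM enzyme and 5 mM Ca2+. Activity was normalized to each protein's own maximum, since kcat and KM differ between the two proteins.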

The target of assay [6] is T5, TG2 S2A mutant (E396Q/N398S/D400N) (Homo sapiens, UniProt P21980, D400N/E396Q/N398S).
T5 sequence (P21980 1-687 E396Q/N398S/D400N): T1 sequence (P21980 1-687) with E396Q, N398S, D400N
Description: deamidation activity of S2A mutant. It counts as biochemical. To be noted: [TG2] = 2.5 μM; [Ca2+] = 5 mM.

Assay [7] deals with T6, TG2 S2B mutant (E447Q/E451Q/E452Q/E454Q) (Homo sapiens, UniProt P21980, E447Q/E451Q/E452Q/E454Q).
T6 sequence (P21980 1-687 E447Q/E451Q/E452Q/E454Q): T1 sequence (P21980 1-687) with E447Q, E451Q, E452Q, E454Q
In words: deamidation activity of S2B mutant. To be noted: [TG2] = 2.5 μM; [Ca2+] = 5 mM. It counts as biochemical.

The target in assay [8] is T2, TG2. The conditions noted are these: active site-directed irreversible inhibitor; cited from earlier work.
Assay [9] has as its target T3, R580A mutant of human TG2. The conditions noted are these: cited from earlier work.
Assay [10] has as its target TG2. To be noted: cited from earlier work.

With `COc1ccccc1C(=O)/C=C1/C(=O)Nc2cccc(Cl)c21` [CK-IV-55], the “mode of inhibition / activation” value at human TG2 (V224 variant) (Lineweaver-Burk analysis) was “non-competitive inhibitor”. The “extent of inhibition of wild-type TG2” value on human TG2 (V224 variant) ([TG2] = 0.5 μM, [Ca2+] = 5 mM) was “partial inhibitory character”. Further, the “effect on TG2 catalytic activity at sub-saturating Ca2+” value on human TG2 (V224 variant) (sub-saturating Ca2+, 0.5-0.7 mM (legend of Figure 4A: 0.5-0.8 mM)) is given as “weak but reproducible agonism; also recorded: activated TG2”. Besides, the “extracellular TG2 activity (5-BP incorporation)” value is “activation of extracellular TG2” in assay [1] (1 μM compound, 200 μM 5-BP, 3 h) and “TG2 activity was suppressed compared to the 1 μM case” in [1] (10 μM compound, 3 h). Further, the “effect on transamidating activity of TG2” value at TG2 [2] (0.6 mM Ca2+ alone) is recorded as “agonism was not observed”. For the same compound, the “effect on transamidation activity of TG2” value on TG2 [2] (0.6 mM Ca2+ and 100 μM GMP-PNP) was “markedly enhanced”. Also, on TG2 [3], the “influence on relative distribution of open versus closed states of TG2” value is “did not have a measurable influence”. Also, the “agonistic effect in the presence of GMP-PNP” value in assay [4] (R580A mutant) was “evident”. Also, the “inhibitory potency in R580A mutant versus wild-type” value in assay [4] is “unaltered”. Also, the “extent of inhibition of TG2 (1-466)” value in assay [5] was “total antagonist”. Also, the “inhibitory effect on S2A mutant compared with wild-type” value in assay [6] is listed as “comparable inhibitory effect”. Further, the “effect on activity of S2B mutant” value in [7] is recorded as “no effect”.

As for Ac-P(DON)LPF-NH2, at TG2 [8], the “effect on TG2 conformation” value is “locks TG2 in the open state”.

`Nc1nc2c(ncn2[C@@H]2O[C@H](COP(=O)(O)OP(=O)(O)NP(=O)(O)O)[C@@H](O)[C@H]2O)c(=O)[nH]1` [GMP-PNP, reference compound]: at human TG2 (V224 variant) (Lineweaver-Burk analysis), the “mode of inhibition / activation” value is “competitive inhibitor”. In addition, the “inhibition of R580A mutant” value in [9] was “attenuated”.

Turning to `[Ca+2]` [Ca^2+, reference compound], at human TG2 (V224 variant) (Lineweaver-Burk analysis), the “mode of inhibition / activation” value is on record as “competitive activator”. Besides, the “Ka, activation of V224 TG2” value at human TG2 (V224 variant) (Lineweaver-Burk analysis, [TG2] = 0.5 μM) amounted to 0.6 ± 0.3 mM. Also, the Kd (as a rule, a measure of binding affinity in units of concentration) at TG2 [10] (read-out: Kd, high-affinity Ca2+ binding site, one site (S1)) is ~1 µM; at TG2 [10] (read-out: Kd, lower-affinity Ca2+ binding sites, five sites), ~1000 µM.

For `O=C1Nc2cccc(Cl)c2/C1=C\C(=O)c1ccc(Cl)cc1` [CK-IV-67], the “extracellular TG2 activity (5-BP incorporation)” value in assay [1] (concentrations not given (data not shown)) was “higher absolute concentrations of the latter inhibitor were required to see elevated 5-BP incorporation”.
